Sampled rows, rich in hits. Any-hit rate of the full collection: about 1.9%.
MT stabilizer: microtubule stabilizers in HeLa cells; HeLa tubulin immunostaining HCS, 24 h; share of cells brighter than vehicle mean+2SD; % tubulin-high responders, % at 10 µM; actives 0.83% (n = 200,000); AID 2205;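 active = plate Z-score above 3 for both tubulin-high and condensed-nucleus cell shares, with cell loss under 80%, at 10 µM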;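 note: anti alpha tubulin signal scored within the nucleus-defined area of each cell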
Tb hexokinase: blocks Trypanosoma brucei hexokinase 1 activity; recombinant TbHK1, G6PDH-coupled NADH A340; AID 1430; actives 0.11% (n = 220,000); inhibition, % at 10 µM;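 active = inhibition of 50% or more in the single-dose primary screen; inactive = inhibition below 50%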
b-catenin transl: alters nuclear translocation of beta-catenin in HeLa cells. immunofluorescence imaging. nuclear translocation activity, % at 5 µM. actives 0.3% (n = 190,000);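 active = nuclear translocation activity above 50% at 5 µM, with a well cell count of 50 or more; inconclusive = wells under 50 cells across six images, flagged as toxic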;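 note: per-cell ratio of nuclear to cytoplasmic median beta-catenin stain intensity; plate controls were DMSO negative control for no effect and GSK-3 inhibitor IX positive control for full effect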
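Signal – beta-catenin immunofluorescence imaging with DAPI · Test system – human HeLa cell line · Dosing – 5 µM primary single dose, 0.1% DMSO, 0.02–20 µM confirmation series · Measure – % activation, nuclear-to-cytoplasmic median beta-catenin signal ratio per cell · Incubation – 24 h compound exposure at 37°C, 5% CO2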
Ins promoter up: MIN6 insulin promoter up-regulation; MIN6 insulin promoter-GFP reporter, high-content imaging; active compounds read high; z-score at 5 µM; actives 0.3% (n = 190,000); AID 1625;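 active = z-score above 3 at 5 µM with at least 500 cells counted in the well; inconclusive = wells under 500 cells, flagged as cytotoxic or low count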
Autophagy HCS: modulators of autophagy; MEF GFP-LC3 puncta imaging; test concentration mostly 10 µM; calls only at 10 µM (by protocol); actives 0.98% (n = 190,000); AID 463193;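 active = percentage of spot-positive cells more than 3 SD above its plate mean, without a fluorescence outlier flag or 80% toxicity; inconclusive = no clear call, values can overlap the other calls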;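 note: spot-positive cell cutoff set from DMSO-treated cells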
Starred values were filed as active, the others as inactive; i = inactive; ? = inconclusive; nt = no result given; + = active, no number.

SMILES	MT stabilizer	Tb hexokinase	b-catenin transl	Ins promoter up	Autophagy HCS
Cc1cc(/C=C2\SC(=S)NC2=O)c(C)n1C1CC1	2.0	-3.2	3.9	3.04*	i
Cc1cc(C(=O)N/N=C/C=C/c2ccccc2)n[nH]1	nt	-76.1	0.1	nt	nt
Cc1c(Cc2ccccc2)sc(/N=C/c2ccc3ccccc3c2)c1C(N)=O	19.2*	-6.5	100.7*	0.32	i
COc1ccc2cc(C)c3nnc(SCC(=O)Nc4nc(-c5ccccc5)cs4)n3c2c1	4.5	-13.4	-4.4	-0.11	+
Cc1nc2ccccc2nc1N/N=C/c1ccc(O)cc1	nt	-26.2	-0.1	-0.61	nt
COCc1nnc(NC(=O)c2ccc(S(=O)(=O)N(CC(C)C)CC(C)C)cc2)o1	2.0	-5.8	2.3	0.12	i
O=C(N/N=C/C(Br)=C\c1ccccc1)c1n[nH]c2c1CCC2	15.4*	-37.5	nt	?	+
CCN1CCN(CCNC(=O)c2ccc(/C=C3\Sc4ccccc4N(Cc4ccccc4F)C3=O)cc2)CC1	1.9	-17.3	3.4	-0.91	+
CCOC(=O)C1=C(N)n2c(s/c(=C/c3ccco3)c2=O)=C(C(=O)OC)C1c1ccco1 (configuration not stated)	45.8*	-19.9	-4.4	0.38	i
c1ccc2c(c1)ccc1ncccc12	2.1	-1.2	-0.9	-0.37	i
Cc1cccc(-c2ncc(CN3CCN(CCC(C)C)C(CCO)C3)cn2)c1 (configuration not stated)	3.2	-5.4	-0.5	0.28	i
COc1ccc(N(CC(=O)Nc2ccc(OC)cc2OC)S(=O)(=O)c2ccccc2)cc1	8.3*	-0.6	-0.2	-0.58	i
O=C1CC(/C=C/c2ccccn2)=Nc2ccccc2N1	7.4*	-27.1	-0.2	-0.17	i
Cc1cc(=S)c2ccccc2[nH]1	nt	-12.2	-0.5	0.36	nt
COc1cccc(/C=N/NC(=O)c2csc(-n3nc(C)cc3C(F)(F)F)n2)c1	42.5*	-13.0	30.5	0.54	i
Cc1ccc(S(=O)(=O)N2c3ccc(S(N)(=O)=O)cc3CC2C)cc1 (configuration not stated)	2.4	-0.4	-5.0	0.35	i
COc1ccc2nc(NC(=O)c3sc4nc(C)cc(C)c4c3N)sc2c1	nt	-28.1	1.3	-0.48	nt
CC(C)C1Cc2c(C#N)c(N)sc(=S)c2CO1 (configuration not stated)	1.2	18.8	nt	-0.1	i
c1ccc(CNc2nc3ccccc3[nH]2)cc1	7.8	5.1	-1.8	0.07	i
COc1ccc(NC(=O)Cc2ccc(-c3ccccc3)cc2)cn1	25.6*	0.9	96.5*	0.07	i
Cc1ccc(-c2nn(-c3ccccc3)cc2C(=O)N2CCN(c3ccccn3)CC2)cc1	4.7	-9.2	-1.6	0.11	i
CCOC(=O)c1cc2c(ccn2C)n1CC(=O)N(CC)CC	1.7	12.5	-0.5	0.17	i
CN1/C(=C/C=C(/C#N)C(N)=O)C(C)(C)c2ccccc21	19.9*	2.4	nt	nt	i
CN1CCN(CCCNC(=O)c2ccc(/C=C3\Sc4ccccc4N(Cc4ccc(F)cc4)C3=O)cc2)CC1	1.9	-13.3	4.1	nt	i
COc1ccc(CCNC(=O)C2CCN(S(=O)(=O)N3CC(C)CC(C)C3)CC2)cc1OC (configuration not stated)	3.6	53.4*	-0.8	-0.33	i
SMILES	MT stabilizer	Tb hexokinase	b-catenin transl	Ins promoter up	Autophagy HCS
Cc1ccc(S(=O)(=O)N(C)C)cc1NC(=O)c1cncc(Br)c1	1.5	21.9	3.1	0.11	i
O=C(O)/C=C/c1cn(-c2ccccc2)nc1-c1ccc(-c2ccc([N+](=O)[O-])cc2)o1	nt	-12.7	-1.0	-0.26	nt
O=C(N/N=C/C=C/c1ccccc1)NC1CCCCC1	2.2	-8.6	2.3	-0.61	+
Cc1ccccc1NCC(=O)N/N=C/C(Br)=C/c1ccccc1	26.3*	-13.9	3.8	0.53	i
Cc1ccc(S(=O)(=O)N(C)C)cc1NC(=O)COC(=O)c1ccc2c(c1)NC(=O)CS2	nt	-11.2	-2.5	-0.03	nt
Cc1cc(C)n(-c2ccc(F)cc2CN2CCN(C3CCCC3)C(CCO)C2)n1 (configuration not stated)	4.7	3.6	-0.7	0.53	+
CCOC(=O)c1c(C)n(-c2ccc(C)cc2)c2ccc(OCC(O)CN3CCN(C)CC3)cc12 (configuration not stated)	3.7	4.2	13.9	-1.85	i
COc1ccc(NC(=O)CN(c2ccc([N+](=O)[O-])cc2)S(=O)(=O)c2ccccc2)c(OC)c1	2.1	32.4	3.6	-0.59	i
COc1cccc(OC)c1-c1nn2c(-c3cc(-c4ccccc4)n[nH]3)nnc2s1	40.2*	-17.2	37.2	-1.88	i
CCOc1ccccc1CN(Cc1ccco1)S(=O)(=O)c1ccc(-n2cnnn2)c(OC)c1	40.9*	4.1	-0.7	0.04	i
CCc1ccc(/C=N/NC(=O)c2cc(-c3ccccc3OC)nc3ccccc23)s1	1.3	-44.6	1.7	nt	i
CCCc1cc(=O)[nH]c(SCC(=O)NC(=O)OCC)n1	2.0	-1.3	nt	0.25	i
CN(c1ccccc1)S(=O)(=O)c1ccc(Cl)c(C(=O)Nc2ccc(-c3nc4ccccc4[nH]3)cc2)c1	17.2*	1.2	-0.9	-0.18	i
O=C(N/N=C/c1ccc2c(c1)OCO2)c1sc2cccc(Cl)c2c1Cl	21.8*	2.3	2.2	0.46	i
COc1ccc(-c2nc(-c3ccccn3)ncc2S(C)(=O)=O)cc1	2.5	-0.9	-4.4	-0.28	i
Cc1ccsc1/C=N/NC(=O)c1ccncc1	2.1	-39.2	-1.3	-1.21	i
CN1C(=O)C2(NC(=O)c3ccccc3N2C)c2ccccc21 (configuration not stated)	nt	-9.0	-0.2	-0.19	nt
CC/C(=N\NC(N)=O)c1ccc(OC(F)F)cc1	nt	0.6	1.3	-0.02	nt
O=C(/C=C/c1ccccc1)NC(=S)Nc1ncccn1	nt	-6.5	-0.4	-0.31	nt
CC(=O)Nc1c(O)nc(SCC(=O)Nc2nnc(CC(C)C)s2)[nH]c1=O	3.3	-4.8	-1.1	nt	+
CCOC(=O)c1ccc(N2CCCCC2)c(NS(=O)(=O)c2ccc(C)cc2)c1	nt	-2.5	0.7	-1.75	nt
Cc1ccc(C2=NOC(C)(c3nnc(-c4ccc(Cl)cc4)o3)C2)cc1 (configuration not stated)	nt	-9.3	-1.2	0.48	nt
CCS(=O)(=O)c1ccc(O)c(NC(=O)Nc2cccc3ccccc23)c1	nt	-6.5	-0.1	-0.36	nt
COC(=O)C1=C(N)n2c(s/c(=C\c3cccnc3)c2=O)=C(C(=O)OC)C1c1cccnc1 (configuration not stated)	1.4	-18.5	-0.9	3.21*	i
CNS(=O)(=O)c1c(C)cc(C)c(N(C)S(=O)(=O)c2ccccc2)c1C	1.6	-1.3	0.4	0.25	i
CCNC(=S)N1CCN(S(=O)(=O)c2cccc(C(F)(F)F)c2)CC1	1.3	-8.2	-0.8	0.27	i
C=CCN(CC=C)S(=O)(=O)c1ccc(C(=O)Nc2nnc(COC)o2)cc1	2.9	-1.2	-0.5	0.1	+
CC(C)c1nc(SCC(=O)Nc2ccc3c(c2)OCCO3)c2c(=O)n(C)c(=O)n(C)c2n1	21.7*	-5.7	1.6	-0.5	nt

Bioassay records from PubChem BioAssay.
